Results reported in ChEMBL document CHEMBL3627671, “Novel derivatives of nitro-substituted salicylic acids: Synthesis, antimicrobial activity and cytotoxicity” (Bioorg Med Chem, 2015).
Converted amounts (≈) assume the structure as drawn.

What was measured:
[1] = tested on: Trichophyton mentagrophytes; test: Antifungal activity against Trichophyton mentagrophytes 445 after 48 hrs by microdilution broth method; assay type: functional; conditions: Trichophyton mentagrophytes, 445, 48 h
[2] = tested on: Staphylococcus epidermidis; test: Antibacterial activity against Staphylococcus epidermidis H 6966/08 after 48 hrs by microdilution broth method; assay type: functional; conditions: H 6966/08, 48 h
Method in brief: (§1)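 Mueller-Hinton broth microdilution (modified M07-A07), pH 7.4 (±0.2). Compounds dissolved in DMSO, tested at final 500 to 0.49 µmol/L. Inoculum in sterile water matched to 0.5 McFarland. Incubated in the dark, humid atmosphere, 35 °C, read at 24 and 48 h visually and at 540 nm. MIC taken as ≥95% growth reduction (IC95) versus control.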

[3] = tested on: Trichophyton mentagrophytes; test: Antifungal activity against Trichophyton mentagrophytes 445 after 24 hrs by microdilution broth method; assay type: functional; conditions: Trichophyton mentagrophytes, 445, 24 h
Candida albicans [4] = test: Antifungal activity against Candida albicans ATCC 44859 after 24 hrs by microdilution broth method; assay type: functional; conditions: ATCC 44859, 24 h
Method in brief: (§2)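 CLSI M27-A3 broth microdilution in RPMI 1640 with glutamine, buffered to pH 7.0 with MOPS; DMSO diluent. Yeast inoculum 5 × 10^3 ± 0.2 CFU/mL. Moulds grown on Sabouraud agar 3–10 days before spore harvest, final inoculum 0.5-5 × 10^4 CFU/mL, checked in a Bürker chamber. Incubated dark, humid, 35 °C, read at 24 and 48 h visually and at 540 nm. MIC taken as ≥80% (yeasts) or ≥50% (filamentous) growth reduction versus control.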

Pseudomonas aeruginosa [5] = test: Antibacterial activity against Pseudomonas aeruginosa CCM 1961 after 48 hrs by microdilution broth method; assay type: functional; conditions: CCM 1961, 48 h; method in brief: as §1
Mycobacterium kansasii [6] = test: Antimycobacterial activity against Mycobacterium kansasii 6509/96 after 21 days; assay type: functional; conditions: 6509/96, 504 h
Method in brief: (§3)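 Šula's semisynthetic medium micromethod at 37 °C, read after 7, 14 and 21 days. The 1.0 McFarland suspension was diluted 10^-4. MIC determined. 6509/96 is a clinical isolate.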

Escherichia coli [7] = test: Antibacterial activity against Escherichia coli CCM4517 after 48 hrs by microdilution broth method; assay type: functional; conditions: CCM4517, 48 h; method in brief: as §1
Candida tropicalis [8] = test: Antifungal activity against Candida tropicalis 156 after 48 hrs by microdilution broth method; assay type: functional; conditions: Candida tropicalis, 156, 48 h; method in brief: as §2
Staphylococcus aureus [9] = test: Antibacterial activity against Staphylococcus aureus CCM 4516/08 after 48 hrs by microdilution broth method; assay type: functional; conditions: CCM 4516/08, 48 h
[10] = tested on: Mycobacterium tuberculosis; test: Antimycobacterial activity against Mycobacterium tuberculosis H37Rv 331/88 after 21 days; assay type: functional; conditions: H37Rv 331/88, 504 h
Enterococcus sp. [11] = test: Antibacterial activity against Enterococcus sp. J 14365/08 after 24 hrs by microdilution broth method; assay type: functional; conditions: J 14365/08, 24 h; method in brief: as §1
Escherichia coli [12] = test: Antibacterial activity against Escherichia coli CCM4517 after 24 hrs by microdilution broth method; assay type: functional; conditions: CCM4517, 24 h; method in brief: as §1
Mycobacterium kansasii [13] = test: Antimycobacterial activity against Mycobacterium kansasii 235/80 after 7 days; assay type: functional; conditions: 235/80, 168 h; method in brief: as §3
Enterococcus sp. [14] = test: Antibacterial activity against Enterococcus sp. J 14365/08 after 48 hrs by microdilution broth method; assay type: functional; conditions: J 14365/08, 48 h; method in brief: as §1
Klebsiella pneumoniae [15] = test: Antibacterial activity against Klebsiella pneumoniae D 11750/08 after 48 hrs by microdilution broth method; assay type: functional; conditions: D 11750/08, 48 h; method in brief: as §1
Aspergillus fumigatus [16] = test: Antifungal activity against Aspergillus fumigatus 231 after 24 hrs by microdilution broth method; assay type: functional; conditions: Aspergillus fumigatus, 231, 24 h; method in brief: as §2
Nakaseomyces glabratus [17] = test: Antifungal activity against Candida glabrata 20/I after 24 hrs by microdilution broth method; assay type: functional; method in brief: as §2
Mycobacterium kansasii [18] = test: Antimycobacterial activity against Mycobacterium kansasii 235/80 after 14 days; assay type: functional; conditions: 235/80, 336 h; method in brief: as §3
Candida albicans [19] = test: Antifungal activity against Candida albicans ATCC 44859 after 48 hrs by microdilution broth method; assay type: functional; conditions: ATCC 44859, 48 h; method in brief: as §2
Mycobacterium kansasii [20] = test: Antimycobacterial activity against Mycobacterium kansasii 6509/96 after 14 days; assay type: functional; conditions: 6509/96, 336 h; method in brief: as §3
Klebsiella pneumoniae [21] = test: Antibacterial activity against Klebsiella pneumoniae D 11750/08 after 24 hrs by microdilution broth method; assay type: functional; conditions: D 11750/08, 24 h; method in brief: as §1
Trichosporon asahii [22] = test: Antifungal activity against Trichosporon asahii 1188 after 48 hrs by microdilution broth method; assay type: functional; conditions: Trichosporon asahii, 1188, 48 h; method in brief: as §2
Klebsiella pneumoniae [23] = test: Antibacterial activity against ESBL-positive Klebsiella pneumoniae J 14368/08 after 24 hrs by microdilution broth method; assay type: functional; conditions: J 14368/08, 24 h; method in brief: as §1
Staphylococcus aureus [24] = test: Antibacterial activity against Staphylococcus aureus CCM 4516/08 after 24 hrs by microdilution broth method; assay type: functional; conditions: CCM 4516/08, 24 h
Lichtheimia corymbifera [25] = test: Antifungal activity against Absidia corymbifera 272 after 48 hrs by microdilution broth method; assay type: functional; conditions: Lichtheimia corymbifera, 272, 48 h; method in brief: as §2
Mycobacterium kansasii [26] = test: Antimycobacterial activity against Mycobacterium kansasii 235/80 after 21 days; assay type: functional; conditions: 235/80, 504 h; method in brief: as §3
Pichia kudriavzevii [27] = test: Antifungal activity against Candida krusei E28 after 24 hrs by microdilution broth method; assay type: functional; conditions: E28, 24 h; method in brief: as §2
Trichosporon asahii [28] = test: Antifungal activity against Trichosporon asahii 1188 after 24 hrs by microdilution broth method; assay type: functional; conditions: Trichosporon asahii, 1188, 24 h; method in brief: as §2
Klebsiella pneumoniae [29] = test: Antibacterial activity against ESBL-positive Klebsiella pneumoniae J 14368/08 after 48 hrs by microdilution broth method; assay type: functional; conditions: J 14368/08, 48 h; method in brief: as §1
Pichia kudriavzevii [30] = test: Antifungal activity against Candida krusei E28 after 48 hrs by microdilution broth method; assay type: functional; conditions: E28, 48 h; method in brief: as §2
Staphylococcus aureus [31] = test: Antibacterial activity against methicillin-resistant Staphylococcus aureus H 5996/08 after 48 hrs by microdilution broth method; assay type: functional; conditions: H 5996/08, 48 h
Candida tropicalis [32] = test: Antifungal activity against Candida tropicalis 156 after 24 hrs by microdilution broth method; assay type: functional; conditions: Candida tropicalis, 156, 24 h; method in brief: as §2
Aspergillus fumigatus [33] = test: Antifungal activity against Aspergillus fumigatus 231 after 48 hrs by microdilution broth method; assay type: functional; conditions: Aspergillus fumigatus, 231, 48 h; method in brief: as §2
Nakaseomyces glabratus [34] = test: Antifungal activity against Candida glabrata 20/I after 48 hrs by microdilution broth method; assay type: functional; method in brief: as §2
Staphylococcus aureus [35] = test: Antibacterial activity against methicillin-resistant Staphylococcus aureus H 5996/08 after 24 hrs by microdilution broth method; assay type: functional; conditions: H 5996/08, 24 h
Mycobacterium avium [36] = test: Antimycobacterial activity against Mycobacterium avium 330/80 after 14 days; assay type: functional; conditions: 330/80, 336 h
Pseudomonas aeruginosa [37] = test: Antibacterial activity against Pseudomonas aeruginosa CCM 1961 after 24 hrs by microdilution broth method; assay type: functional; conditions: CCM 1961, 24 h; method in brief: as §1
[38] = tested on: Mycobacterium tuberculosis; test: Antimycobacterial activity against Mycobacterium tuberculosis H37Rv 331/88 after 14 days; assay type: functional; conditions: H37Rv 331/88, 336 h
[39] = tested on: Staphylococcus epidermidis; test: Antibacterial activity against Staphylococcus epidermidis H 6966/08 after 24 hrs by microdilution broth method; assay type: functional; conditions: H 6966/08, 24 h; method in brief: as §1
Mycobacterium avium [40] = test: Antimycobacterial activity against Mycobacterium avium 330/80 after 21 days; assay type: functional; conditions: 330/80, 504 h
Lichtheimia corymbifera [41] = test: Antifungal activity against Absidia corymbifera 272 after 24 hrs by microdilution broth method; assay type: functional; conditions: Lichtheimia corymbifera, 272, 24 h; method in brief: as §2
Mycobacterium kansasii [42] = test: Antimycobacterial activity against Mycobacterium kansasii 6509/96 after 7 days; assay type: functional; conditions: 6509/96, 168 h; method in brief: as §3
[43] = Selectivity index, ratio of CI50 for human HepG2 cells to MIC100 for Mycobacterium tuberculosis H37Rv 331/88
HepG2 = test: Cytotoxicity against human HepG2 cells after 24 hrs […]; assay type: cell-based; conditions: HepG2, 24 h

With `O=C(Nc1cccc([N+](=O)[O-])c1)c1cc([N+](=O)[O-])ccc1O` the MIC [1] was > 250 µM, the MIC [2] was 500 µM (≈ 152 µg/mL) and the MIC [3] was > 250 µM. The MIC (Candida albicans [4]) was > 250 µM, the MIC (Pseudomonas aeruginosa [5]) was > 500 µM and the MIC (Mycobacterium kansasii [6]) was 125 µM (≈ 37.9 µg/mL). The MIC (Escherichia coli [7]) was > 500 µM, the MIC (Candida tropicalis [8]) was > 250 µM and the MIC (Staphylococcus aureus [9]) was 500 µM (≈ 152 µg/mL). The MIC [10] was 62.5 µM (≈ 19 µg/mL), the MIC (Enterococcus sp. [11]) was > 500 µM and the MIC (Escherichia coli [12]) was > 500 µM. For the same compound, the MIC (Mycobacterium kansasii [13]) was 16 µM (≈ 4.85 µg/mL), the MIC (Enterococcus sp. [14]) was > 500 µM and the MIC (Klebsiella pneumoniae [15]) was > 500 µM. For the same compound, the MIC (Aspergillus fumigatus [16]) was > 250 µM, the MIC (Nakaseomyces glabratus [17]) was > 250 µM and the MIC (Mycobacterium kansasii [18]) was 62.5 µM (≈ 19 µg/mL). The MIC (Candida albicans [19]) was > 250 µM, the MIC (Mycobacterium kansasii [20]) was 125 µM (≈ 37.9 µg/mL) and the MIC (Klebsiella pneumoniae [21]) was > 500 µM. The MIC (Trichosporon asahii [22]) was > 250 µM, the MIC (Klebsiella pneumoniae [23]) was > 500 µM and the MIC (Staphylococcus aureus [24]) was 500 µM (≈ 152 µg/mL). For the same compound, the MIC (Lichtheimia corymbifera [25]) was > 250 µM, the MIC (Mycobacterium kansasii [26]) was 125 µM (≈ 37.9 µg/mL) and the MIC (Pichia kudriavzevii [27]) was > 250 µM. For the same compound, the MIC (Trichosporon asahii [28]) was > 250 µM, the MIC (Klebsiella pneumoniae [29]) was > 500 µM and the MIC (Pichia kudriavzevii [30]) was > 250 µM. The MIC (Staphylococcus aureus [31]) was 500 µM (≈ 152 µg/mL), the MIC (Candida tropicalis [32]) was > 250 µM and the MIC (Aspergillus fumigatus [33]) was > 250 µM. For the same compound, the MIC (Nakaseomyces glabratus [34]) was > 250 µM, the MIC (Staphylococcus aureus [35]) was 500 µM (≈ 152 µg/mL) and the MIC (Mycobacterium avium [36]) was 125 µM (≈ 37.9 µg/mL). The MIC (Pseudomonas aeruginosa [37]) was > 500 µM, the MIC [38] was 62.5 µM (≈ 19 µg/mL) and the MIC [39] was 500 µM (≈ 152 µg/mL). For the same compound, the MIC (Mycobacterium avium [40]) was 125 µM (≈ 37.9 µg/mL), the MIC (Lichtheimia corymbifera [41]) was > 250 µM and the MIC (Mycobacterium kansasii [42]) was 62.5 µM (≈ 19 µg/mL).

In the case of `O=C(Nc1cccc(C(F)(F)F)c1)c1cccc([N+](=O)[O-])c1O`, the “Selectivity Index” value [43] is reported as 0.278, the MIC (Mycobacterium kansasii [6]) is reported as 250 µM (≈ 81.6 µg/mL) and the MIC [10] is reported as 32 µM (≈ 10.4 µg/mL). It also gave an MIC (Mycobacterium kansasii [13]) of 32 µM (≈ 10.4 µg/mL), an MIC (Mycobacterium kansasii [18]) of 62.5 µM (≈ 20.4 µg/mL) and an MIC (Mycobacterium kansasii [20]) of 250 µM (≈ 81.6 µg/mL). For the same compound, the MIC (Mycobacterium kansasii [26]) was 62.5 µM (≈ 20.4 µg/mL), the IC50 (HepG2) was 8.9 µM and the MIC (Mycobacterium avium [36]) was 500 µM (≈ 163 µg/mL). For the same compound, the MIC [38] was 32 µM (≈ 10.4 µg/mL), the MIC (Mycobacterium avium [40]) was 500 µM (≈ 163 µg/mL) and the MIC (Mycobacterium kansasii [42]) was 125 µM (≈ 40.8 µg/mL).
